Source: PubChem
This is a sample that favours compounds with a hit; in the whole collection about 0.89% have one here.
PG9 Ab binder: small molecules binding HIV-1 gp120 antibody PG9. 360,000 tested, 0.43% active. inhibition, % at 6.7 µM. TR-FRET gp120-PG9 antibody binding; in the data active = inhibition above about 8.5%
ABCB6 inh 2: inhibitors of human ABC transporter ABCB6; Q9NP58; K562-ABCB6 porphyrin accumulation, flow cytometry, 1 h; hits give low values; fluorescence ratio to DMSO, % at 10 µM; 360,000 tested, 0.19% active; AID 602162;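 active = fluorescence ratio to DMSO below 75%, the collection mean minus 3 SD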;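 also: signal is porphyrin accumulated inside mitochondria; lower ratio means ABCB6 inhibition with less porphyrin fluorescence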
Target sequence (Q9NP58 whole entry, looked up): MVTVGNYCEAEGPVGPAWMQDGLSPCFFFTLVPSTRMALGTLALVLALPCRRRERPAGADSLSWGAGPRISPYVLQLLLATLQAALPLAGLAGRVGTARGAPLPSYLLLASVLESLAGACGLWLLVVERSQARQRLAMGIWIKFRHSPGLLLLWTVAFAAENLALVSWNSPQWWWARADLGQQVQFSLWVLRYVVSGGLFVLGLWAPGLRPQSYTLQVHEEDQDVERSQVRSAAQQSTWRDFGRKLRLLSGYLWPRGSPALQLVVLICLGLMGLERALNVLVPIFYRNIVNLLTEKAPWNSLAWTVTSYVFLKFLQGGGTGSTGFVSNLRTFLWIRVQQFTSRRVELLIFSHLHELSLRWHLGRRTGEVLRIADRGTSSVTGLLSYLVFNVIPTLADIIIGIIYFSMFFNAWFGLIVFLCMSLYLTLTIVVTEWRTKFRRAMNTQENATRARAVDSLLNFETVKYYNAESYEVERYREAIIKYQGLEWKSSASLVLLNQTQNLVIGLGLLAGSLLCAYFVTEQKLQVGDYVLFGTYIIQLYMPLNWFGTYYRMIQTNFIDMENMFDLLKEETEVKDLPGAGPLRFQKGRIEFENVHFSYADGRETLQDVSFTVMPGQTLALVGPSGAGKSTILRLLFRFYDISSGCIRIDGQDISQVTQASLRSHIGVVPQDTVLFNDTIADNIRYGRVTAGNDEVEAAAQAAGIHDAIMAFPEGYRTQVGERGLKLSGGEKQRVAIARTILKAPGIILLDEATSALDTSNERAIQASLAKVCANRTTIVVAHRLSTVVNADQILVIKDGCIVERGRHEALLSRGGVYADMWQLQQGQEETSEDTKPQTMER
Arr AP2 block: blocks beta-arrestin peptide binding to AP2 adaptin; FITC-arrestin peptide / GST-AP2 beads, flow cytometry; AP2 beta2 appendage carries R879A mutation; inhibition, % at 10 µM; 340,000 tested, 0.31% active; AID 504490;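 active = inhibition above a set limit, near 3 SD of compounds lacking own fluorescence, cut at about 54% in these data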
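System: GST-AP2 R879A glutathione beads | Also added: FITC-arrestin peptide, 50 nM | Times: 12 min plus 1 h, RT | Signal: Bead flow cytometry, FITC channel | Buffer or medium: PBS with 0.05% Tween 20 and 0.1% BSA | Read-out basis: Percent drop in bead-associated FITC signal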
iPSC survival up: hiPSC single-cell survival enhancement. ATPlite luminescence; 100% = ROCK inhibitor wells, 0% = DMSO. survival enhancement, % at 20 µM. 360,000 tested, 0.044% active; in the data active = survival enhancement above about 18%;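 also: cells exposed to compounds for 16 hours before the ATP read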
ABCB6 blocker 1: blocks the human ABCB6 transporter; shares compounds with ABCB6 inh 2; K562-ABCB6 porphyrin accumulation, flow cytometry, 1 h; hits give low values; AID 602430; ratio response (% of DMSO), % at 10 µM; 700 tested, under 10 active;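 active = repeat-averaged ratio response below 75% of DMSO, the collection mean minus 3 SD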;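 also: median porphyrin fluorescence at 575 nm with 488 nm excitation from mitochondria; lower ratio means less porphyrin signal so ABCB6 inhibition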
A number is an active result; - = inactive; . = no result given.

SMILES	PG9 Ab binder	ABCB6 inh 2	Arr AP2 block	iPSC survival up	ABCB6 blocker 1
COc1ccccc1CCn1cnc(-c2ccc(F)cc2F)c1CC(C)C	-	.	.	.	.
C[C@H](O)[C@@H]1C(=O)N2CCc3c([nH]c4cccc(-c5ccccc5)c34)[C@@H]2C[C@@H]1N(C)C(=O)Nc1ccccc1	-	.	.	.	.
CCc1ccccc1NC(=O)CCCSc1nc2ccccc2s1	-	72.0	-	-	-
CC(=O)c1cccc(-c2ccnc3c2CC(C(=O)Nc2cccc(Oc4ccccc4)c2)O3)c1 (stereo not given)	-	-	.	-	-
Cc1nc2c(C(=O)N3CCCC3)cnn2c(C)c1Cc1c(F)cccc1Cl	-	-	-	-	-
COc1ccc(CCCNC(=O)C2(C)Cc3c(-c4ccc(C(N)=O)cc4)ccnc3O2)cc1 (stereo not given)	-	71	.	-	-
O=C(Nc1ccc(F)cc1)c1cccnc1N1CCCCC1	-	-	-	-	.
CS(=O)(=O)N1CCC(C(=O)Nc2cccc(Cl)c2Cl)CC1	-	-	-	-	.
O=C(Nc1cccc2cccnc12)c1ccc2c(c1)OCCO2	-	43	-	-	-
C[C@@H]1CCCCO[C@@H](CN(C)C(=O)Nc2ccc(C(F)(F)F)cc2)[C@@H](C)CN([C@H](C)CO)C(=O)c2cc(NS(=O)(=O)c3ccc(Cl)cc3)ccc2O1	-	.	.	.	.
CCCCCCCCN1C(=O)[C@@H](CC(=O)NCC2CCCCC2)C[C@@]2(C(=O)OC)C1=C[C@H](C(C)(C)C)O[C@@H]2C	-	.	.	.	.
COc1cccc(NC(=O)c2sc3nc4n(c(=O)c3c2C)CCC4)c1	-	24.0	-	-	-
CC(C)(C)S(=O)N1C[C@@H]2CC(=O)C(c3ccccc3)=C2[C@H]1CCO (stereo not given in full)	-	.	.	.	.
Cc1ccccc1C(=O)N[C@H](C(=O)N1CCC[C@H]1C(=O)NC1CCCC1)C1CCCCC1	-	.	.	.	.
O=C1c2[nH]nc(-c3ccccc3)c2C(c2cccc(C(F)(F)F)c2)N1c1ccccc1 (stereo not given)	-	.	.	.	.
COc1ccccc1NCC(O)Cn1c2ccccc2c2ccccc21 (stereo not given)	-	-	-	-	.
COC(=O)CC#C[C@H](C)[C@@H](NS(C)(=O)=O)C1CCCCC1	-	.	.	.	.
CC(=O)c1cccc(NC(=O)C2(C)Cc3c(-c4cccc(C(F)(F)F)c4)ccnc3O2)c1 (stereo not given)	-	-	.	-	-
CCOC(=O)C1=C(C(=O)OCC)C2N(Cc3ccc(Br)cc3)c3ccccc3[C@@]23C[C@@H](C(=O)OC)N(S(=O)(=O)c2ccc(F)cc2)C3=N1 (stereo not given in full)	-	.	.	.	.
COc1ccc(NC(=O)c2sc3nc4n(c(=O)c3c2C)CCC4)c(OC)c1	.	.	.	.	-
CCOc1ccc(C2Nc3ccccc3NC3=C2C(=O)CC(C)(C)C3)cc1OC (stereo not given)	-	66.0	-	-	-
COCc1[nH]nc2c1C(c1ccc3c(c1)OCO3)N(Cc1ccccc1)C2=O (stereo not given)	-	.	.	.	.
C[C@@H]1CN(S(=O)(=O)C(C)(C)C)[C@H](CCO)/C1=C\CCO	-	.	.	.	.
Cc1ccc(C(=O)Nc2ccccc2N2CCCCC2)cc1	-	-	-	-	.
C=CCN=C1NC(c2ccccc2C(F)(F)F)C(C(=O)OC)=C(C)N1Cc1cccc(C(F)(F)F)c1 (stereo not given)	-	.	.	.	.
SMILES	PG9 Ab binder	ABCB6 inh 2	Arr AP2 block	iPSC survival up	ABCB6 blocker 1
CC1(C)CC(=O)c2cc(C(=O)NC3CCSC3=O)c(=O)n(-c3ccc(Cl)cc3)c2C1 (stereo not given)	-	63	-	-	-
CCOC(=O)N1CCN(C(=O)c2cnn3c(C)c(Cc4ccc(C)cc4)c(C)nc23)CC1	.	-	-	-	-
O=C(CC(c1ccc(F)cc1)c1ccco1)N1CCOCC1 (stereo not given)	-	72.0	-	-	-
Cc1cc(N2C(=O)CC(Cc3ccccc3)C2=O)no1 (stereo not given)	-	72.0	-	-	-
O=C(Nc1cc(S(=O)(=O)N2CCOCC2)ccc1N1CCOCC1)c1cccc(Cl)c1	-	-	.	-	.
Cc1nc2c(C(=O)NCCC(C)C)c[nH]n2c(=O)c1Cc1ccccc1F	-	-	-	-	-
C[C@@H]1ON(C)[C@H]2C[C@H]3c4[nH]c5cccc(-c6ccc7c(c6)OCO7)c5c4CCN3C(=O)[C@@H]12	-	.	.	.	.
CC1(C(=O)NS(=O)(=O)c2ccc(Cl)cc2)CCN1C(=O)C1(c2ccc(Cl)cc2)CCC1 (stereo not given)	-	-	.	-	-
